Experimental findings from ChEMBL document CHEMBL1671679, “Lack of pharmacokinetic interaction between amdoxovir and reduced- and standard-dose zidovudine in HIV-1-infected individuals” (Antimicrob Agents Chemother, 2010) are described below.

Format in all cases: ADME, organism-based
Data set [1] in a line: Cmax in HIV-1 infected patient at 500 mg, po bid on day 1 by LC-MS/MS analysis. As to conditions: human, in vivo. Also noted: dose 500 mg, route oral. In a few lines: (§1)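 Untreated Hispanic HIV-1-infected adults (viral load ≥5,000 copies/ml, CD4 ≥200 cells/mm3). Blood was drawn into DCF-containing EDTA tubes on day 1 (0–12 h) and on day 10 (0–48 h post last dose), then stored at −80°C. Plasma was methanol-extracted with an internal standard and run by LC-MS/MS (2–3,000 ng/ml AMDX/DXG; 2–5,000 ng/ml ZDV). Noncompartmental analysis assumed extravascular input; τ = 12 h; geometric means reported; accumulation was taken as AUCτ day 10/day 1.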

Data set [2] relates to Homo sapiens. The data set can be described thus: Ratio of AUC (0 to 12 hrs) in HIV-1 infected patient at 500 mg, po bid on day 10 to AUC (0 to 12 hrs) in HIV-1 infected patient at 500 mg, po bid on day 1. The note with it: in vivo. In a few lines: as §1
The nature of data set [3]: AUC (0 to 12 hrs) in HIV-1 infected patient at 500 mg, po bid on day 10 by LC-MS/MS analysis. Also noted: dose 500 mg, time < 12 hr, route oral. As to conditions: human, plasma. In a few lines: as §1
Data set [4] can be described thus: Cmax in HIV-1 infected patient at 500 mg, po bid on day 10 coadministered with 200 mg, po bid zidovudine by LC-MS/MS analysis. As to conditions: human, in vivo. Also noted: dose 500 mg, route oral. In a few lines:
as §1

Data set [5] can be described thus: AUC (0 to 12 hrs) in HIV-1 infected patient at 500 mg, po bid on day 10 coadministered with 300 mg, po bid zidovudine by LC-MS/MS analysis. As to conditions: human, plasma. Set-up: dose 500 mg, time < 12 hr, route oral. In a few lines:
as §1

The nature of data set [6]: Half life in HIV-1 infected patient at 500 mg, po bid on day 10 by LC-MS/MS analysis. As to conditions: human, in vivo. In a few lines: as §1
Data set [7] can be described thus: Cmax in HIV-1 infected patient at 500 mg, po bid on day 10 coadministered with 300 mg, po bid zidovudine by LC-MS/MS analysis. Also noted: dose 500 mg, route oral. The note with it: human, in vivo. In a few lines: as §1
The nature of data set [8]: Cmax in HIV-1 infected patient at 500 mg, po bid on day 10 by LC-MS/MS analysis. Set-up: dose 500 mg, route oral. The note with it: human, in vivo. In a few lines: as §1
In data set [9] the test system is Homo sapiens. Kind of data set: Tmax in HIV-1 infected patient assessed as beta-D-dioxolane guanosine level at 500 mg, po bid on day 1 by LC-MS/MS analysis. As to conditions: in vivo. In a few lines:
as §1

Data set [10] relates to Homo sapiens. Kind of data set: Ratio of AUC (0 to 12 hrs) in HIV-1 infected patient at 500 mg, po bid on day 10 coadministered with 300 mg, po bid zidovudine to AUC (0 to 12 hrs) in HIV-1 infected patient at 500 mg, po bid on day 1 coadministered with 300 mg, po bid zidovudine. As to conditions: in vivo. In short, it runs like this:
as §1

Data set [11] can be described thus: Apparent oral clearance in HIV-1 infected patient at 500 mg, po bid on day 10 coadministered with 200 mg, po bid zidovudine by LC-MS/MS analysis. The note with it: human, in vivo. In short, it runs like this: as §1
Data set [12] can be described thus: Half life in HIV-1 infected patient at 500 mg, po bid on day 10 coadministered with 200 mg, po bid zidovudine by LC-MS/MS analysis. The note with it: human, in vivo. In a few lines:
as §1

Data set [13] in a line: Tmax in HIV-1 infected patient at 500 mg, po bid on day 10 by LC-MS/MS analysis. As to conditions: human, in vivo. In a few lines: (§2)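 Treatment-naive Hispanic HIV-1-infected adults (≥5,000 RNA copies/ml, CD4 ≥200 cells/mm3). Blood drawn after first dose on day 1 (0–12 h) and after last dose on day 10 (0–48 h) into DCF-containing EDTA tubes to block ex vivo deamination, centrifuged, plasma stored −80°C. Methanol extraction with internal standard, LC-MS/MS (linear 2–3,000 ng ml−1 for AMDX and DXG). Noncompartmental analysis assuming extravascular input; geometric means reported.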

Data set [14] is described as follows: Apparent oral clearance in HIV-1 infected patient at 500 mg, po bid on day 10 by LC-MS/MS analysis. As to conditions: human, in vivo. In short, it runs like this:
as §1

For data set [15], the system named is Homo sapiens. Kind of data set: Ratio of AUC (0 to 12 hrs) in HIV-1 infected patient at 500 mg, po bid on day 10 coadministered with 200 mg, po bid zidovudine to AUC (0 to 12 hrs) in HIV-1 infected patient at 500 mg, po bid on day 1 coadministered with 200 mg, po bid zidovudine. As to conditions: in vivo. In short, it runs like this: as §1
Data set [16] can be described thus: Tmax in HIV-1 infected patient at 500 mg, po bid on day 1 by LC-MS/MS analysis. As to conditions: human, in vivo. In short, it runs like this: as §2
Data set [17] is described as follows: Tmax in HIV-1 infected patient at 500 mg, po bid on day 10 coadministered with 300 mg, po bid zidovudine by LC-MS/MS analysis. The note with it: human, in vivo. In short, it runs like this:
as §2

Data set [18] can be described thus: Apparent oral clearance in HIV-1 infected patient at 500 mg, po bid on day 10 coadministered with 300 mg, po bid zidovudine by LC-MS/MS analysis. As to conditions: human, in vivo. In a few lines: as §1
The nature of data set [19]: Half life in HIV-1 infected patient at 500 mg, po bid on day 1 by LC-MS/MS analysis. The note with it: human, in vivo. In short, it runs like this: as §1
A short description of data set [20]: Half life in HIV-1 infected patient at 500 mg, po bid on day 10 coadministered with 300 mg, po bid zidovudine by LC-MS/MS analysis. As to conditions: human, in vivo. In short, it runs like this:
as §1

Data set [21] can be described thus: Tmax in HIV-1 infected patient at 500 mg, po bid on day 10 coadministered with 200 mg, po bid zidovudine by LC-MS/MS analysis. The note with it: human, in vivo. In a few lines: as §2
Data set [22] is described as follows: AUC (0 to 12 hrs) in HIV-1 infected patient at 500 mg, po bid on day 10 coadministered with 200 mg, po bid zidovudine by LC-MS/MS analysis. Also noted: dose 500 mg, time < 12 hr, route oral. The note with it: human, plasma. In short, it runs like this: as §1

In the case of `Nc1nc(N)c2ncn([C@H]3CO[C@@H](CO)O3)c2n1` [AMDOXOVIR], the Cmax in [1] is 514 ng/mL; in data set [4] it was 649 ng/mL; in [7], 714 ng/mL; in data set [8] it was 499 ng/mL. Further, the “Ratio AUC” value in the data set on Homo sapiens [2] is on record as 0.95; in the data set with Homo sapiens [10], 0.67; with Homo sapiens [15], 0.99. In addition, the AUC at 12 h amounted to 1330 ng·h/mL in [3], 2090 ng·h/mL in data set [5] and 1730 ng·h/mL in [22]. In addition, the half-life was 1.4 h in data set [6], 1.7 h in [12], 1.3 h in [19] and 1.1 h in data set [20]. Further, the Tmax in the data set on Homo sapiens [9] is 1 h; in [13], 2 h; in data set [16], 1 h; in [17], 2.5 h; in data set [21], 2.5 h. The CL/F in data set [11] is 74.7 mL/min/kg; in data set [14] it was 91.5 mL/min/kg; in data set [18], 63.5 mL/min/kg.
